From ChEMBL document CHEMBL1139442, “Pyrrolobenzimidazoles linked to heterocycles and peptides. Design of DNA base pair specific phosphate hydrolyzing agents and novel cytotoxic agents” (2004) come the findings set out here.

The subject of one experiment is Nucleic Acid. The experiment can be described thus: DNA alkylation ability was determined. The following applies: Bos taurus. Type of experiment: functional. In outline: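 Bulk alkylation of calf thymus DNA. Drug (0.004 mmol) in DMSO was added, sealed and degassed under argon. The mix was reduced by H2 purge over Pd/C until colourless, argon-purged, then held at 30 °C for 24 h. After catalyst removal, DNA was ethanol/ammonium acetate precipitated at −20 °C for 16 h, pelleted, redissolved and reprecipitated.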

Experiment [1] addresses NAD(P)H dehydrogenase [quinone] 1 (Homo sapiens) (UniProt P15559). As to the kind of experiment: Substrate specificity for human DT-diaphorase was determined.
For experiment [2], the system named is Panel melanoma (Carcinoma cell lines). As to the kind of experiment: Cytostatic activity against human melanoma cell lines was determined. The format is functional. A digest of the protocol:
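Tested in the NCI In Vitro Cell Line Screening Project, 60 human tumour lines. Cytostatic read-outs are GI50 (50% growth inhibition) and TGI (total growth inhibition).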

Experiment [3] has the same test system. The experiment can be described thus: Cytotoxic activity against human melanoma cell lines was determined. The format is functional. Also noted: unit not given here. A digest of the protocol:
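Tested in the NCI In Vitro Cell Line Screening Project, 60 human tumour lines. Cytotoxic read-out is LC50, the concentration giving 50% cell kill.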

Sequence of NAD(P)H dehydrogenase [quinone] 1 (Homo sapiens) (P15559 whole entry): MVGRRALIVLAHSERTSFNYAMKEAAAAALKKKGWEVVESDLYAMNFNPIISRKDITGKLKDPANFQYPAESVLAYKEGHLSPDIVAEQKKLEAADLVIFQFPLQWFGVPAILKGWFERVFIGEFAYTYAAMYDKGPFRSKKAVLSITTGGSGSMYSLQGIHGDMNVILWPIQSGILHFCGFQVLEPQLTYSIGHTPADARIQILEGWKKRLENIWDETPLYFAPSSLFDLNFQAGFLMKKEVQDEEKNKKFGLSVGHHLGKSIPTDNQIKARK

With `CCCCC(=O)NC1CCn2c1nc1c2C(=O)C(C)=C(N2CC2)C1=O` (stereo not given), in the experiment on Nucleic Acid, the DNA alkylation is 9%.
On the same count and under the same terms, with `CC1=C(N2CC2)C(=O)c2nc3n(c2C1=O)CCC3N` (stereo not given) the figure was 100%; with `CC1=C(N2CC2)C(=O)c2nc3n(c2C1=O)CCC3NC(=O)c1cccnc1` (stereo not given), 20%.
The compound `CC1=C(N2CC2)C(=O)c2nc3n(c2C1=O)CCC3NC(=O)c1ccncc1` (stereo not given) gave a DNA alkylation in the experiment with Nucleic Acid of 79%. Also, the k cat/Km in experiment [1] stood at 0.00033 M⁻¹ s⁻¹. Moreover, in experiment [2], the “log GI50 range” value stood at 1.96 and the “log TGI range” value was found to be 2.5. The LC50 in experiment [3] was 2.35.
For the compound `CC1=C(N2CC2)C(=O)c2nc3n(c2C1=O)CC[C@@H]3NC(=O)C1CCCN1` (stereo not given in full), in experiment [2], the “log GI50 range” value turned out to be 3.34 and the “log TGI range” value came out at 2.8. Further, in experiment [3], the LC50 is on record as 2.27.
On to `CC1=C(N2CC2)C(=O)c2nc3n(c2C1=O)CCC3NC(=O)Cc1ccncc1` (stereo not given), for which the DNA alkylation in the experiment on Nucleic Acid was 35%.
`CC1=C(N2CC2)C(=O)c2nc3n(c2C1=O)CCC3NC(=O)c1ccnc2ccccc12` (stereo not given) displayed a DNA alkylation in the experiment on Nucleic Acid of 10%.
For `CC1=C(N2CC2)C(=O)c2nc3n(c2C1=O)CC[C@@H]3NC(=O)[C@H](N)Cc1ccccc1`, in experiment [2], the “log GI50 range” value came to 1.69 and the “log TGI range” value amounted to 4. In experiment [3], this compound gave an LC50 of 4.
`CCC(=O)NC1CCn2c1nc1c2C(=O)C(C)=C(N2CC2)C1=O` (stereo not given): the DNA alkylation with Nucleic Acid is 0%.
On to `CC1=C(N2CC2)C(=O)c2nc3n(c2C1=O)CC[C@@H]3NC(=O)[C@@H](Cc1ccccc1)NC(=O)[C@H](N)Cc1ccccc1`, for which, in experiment [2], the “log GI50 range” value is on record as 2.42 and the “log TGI range” value is recorded as 4. This compound showed an LC50 in experiment [3] of 4.
